{"source": "ChEMBL document CHEMBL3817814", "about": "“Development and Characterization of a Potent Free Fatty Acid Receptor 1 (FFA1) Fluorescent Tracer” (J Med Chem, 2016)", "key": {"[1]": {"target": "T1, Free fatty acid receptor 1 (Homo sapiens, UniProt O14842)", "T1 sequence (O14842 whole entry)": "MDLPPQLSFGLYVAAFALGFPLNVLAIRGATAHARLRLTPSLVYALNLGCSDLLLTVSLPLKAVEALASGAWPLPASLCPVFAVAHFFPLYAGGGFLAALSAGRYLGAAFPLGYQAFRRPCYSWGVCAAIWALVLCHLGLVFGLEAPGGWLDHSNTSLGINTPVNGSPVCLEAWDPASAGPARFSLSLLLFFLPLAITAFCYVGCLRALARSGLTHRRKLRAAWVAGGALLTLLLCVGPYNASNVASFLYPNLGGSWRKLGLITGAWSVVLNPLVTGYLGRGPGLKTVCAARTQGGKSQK", "assay": "Displacement of 3-(2-Fluoro-4-((2'-methyl-4'-(2-(2-((7-nitrobenzo[c][1,2,5]-oxadiazol-4-yl)amino)ethoxy)ethoxy)-[1,1'-biphenyl]-3-yl)-methoxy)phenyl)propanoic acid from N-terminal NLUC-tagged FFA1 receptor (unknown origin) expressed in human Flp-In T-REX-293 cell membrane coexpressing mGluR5 incubated for 1 hr by equilibrium BRET assay", "assay_type": "cell membranes"}, "[2]": {"target": "T1, Free fatty acid receptor 1", "assay": "Agonist activity at human C-terminal eYFP-tagged FFA1 receptor expressed in HEK-293 cells assessed as beta-arrestin2 recruitment incubated for 5 mins by BRET assay relative to TUG-770", "assay_type": "cell-based", "conditions": "HEK293"}, "[3]": {"target": "T1, Free fatty acid receptor 1", "assay": "Agonist activity at human C-terminal eYFP-tagged FFA1 receptor expressed in HEK-293 cells assessed as beta-arrestin2 recruitment incubated for 5 mins by BRET assay", "assay_type": "cell-based, HEK293"}, "[4]": {"target": "T1, Free fatty acid receptor 1", "assay": "Agonist activity at eYFP-tagged FFA1 receptor (unknown origin) expressed in human Flp-In T-REX-293 cells measured for 90 secs by Fura-2 AM dye based calcium mobilization assay", "assay_type": "functional, cell-based", "outline": "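Flp-In T-REx 293 cells with doxycycline-inducible FFA1-eYFP were plated 50,000/well and induced with 100 ng/ml doxycycline 24 h before assay. Cells were Fura-2 AM loaded 45 min, washed three times and kept 15 min in HBSS. […] Mean ± S.E.M., n=3.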"}, "[5]": {"target": "T1, Free fatty acid receptor 1", "assay": "Agonist activity at FFA1 receptor (unknown origin) expressed in human […] cells measured for 90 secs by Fura-2 AM dye based calcium mobilization assay", "assay_type": "functional, cell-based", "outline": "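N1-FFA1 cells constitutively expressing untagged FFA1 were plated 24 h before the assay. They were loaded with Fura-2 AM for 45 min, washed three times, and held 15 min in HBSS. Fura-2 emission at 510 nm (340 or 380 nm excitation) was read before and for 90 s after compound addition. The peak 340/380 ratio gave concentration-response curves for potency.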"}, "[6]": {"target": "T1, Free fatty acid receptor 1", "assay": "Agonist activity at FFA1 receptor (unknown origin) expressed in human […] cells measured for 90 secs by Fura-2 AM dye based calcium mobilization assay relative to TUG-770", "assay_type": "functional, cell-based", "outline": "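Untagged FFA1 constitutively expressed in N1-FFA1 cells, plated 15,000/well 24 h ahead. Cells loaded 45 min with Fura-2 AM, washed three times, then held 15 min in HBSS. Emission at 510 nm from 340/380 nm excitation was recorded before and for 90 s after compound addition. The peak 340/380 ratio gave concentration-response curves.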"}, "[7]": {"target": "T1, Free fatty acid receptor 1", "assay": "Binding affinity to N-terminal NLUC-tagged FFA1 receptor (unknown origin) expressed in human Flp-In T-REX-293 cell membrane coexpressing mGluR5 incubated for 1 hr by equilibrium BRET assay", "assay_type": "cell membranes", "outline": "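Membranes from NLUC-FFA1 Flp-In T-REx 293 cells (induced 24 h, 100 ng/ml doxycycline) were used at 5 µg protein/well in 50 mM HEPES, 100 mM NaCl, 10 mM CaCl2, 10 mM MgCl2. Varying tracer concentrations, up to 100 nM, were incubated 1 h at 25 °C, with 10 µM unlabeled agonist defining non-specific binding. Nano-Glo (1:800 final) was added, then 460/545 nm emission read after 5 min. Kd came from saturation fits.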"}, "[8]": {"target": "T1, Free fatty acid receptor 1", "assay": "Binding affinity to N-terminal NLUC-tagged FFA1 receptor (unknown origin) expressed in human Flp-In T-REX-293 cell membrane coexpressing mGluR5 preincubated for 5 mins followed by TUG-905 addition measured after 15 mins by kinetic BRET assay", "assay_type": "cell membranes", "outline": "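Membranes (2.5 µg protein/well) were pre-incubated 5 min at 25 °C with Nano-Glo (1:800 final), and 460/545 nm emission was read every 20 s at 25 °C. After 60 s, tracer (100 nM final) was injected; 5 min later 10 µM unlabeled agonist was injected and reading continued 15 min. Non-specific signal from wells pre-dosed with unlabeled agonist was subtracted, giving koff and kon.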"}}}
{"smiles": "O=C(O)CCc1ccc(OCc2ccccc2)cc1", "note": "[BENZYLOXYPHENYLPROPANOIC ACID]", "values": [{"measurement": "Ki", "setting": "[1]", "value": 13800, "unit": "nM"}, {"measurement": "Emax", "setting": "[2]", "value": 90, "unit": "%"}]}
{"smiles": "O=C(O)CCc1ccc(NCc2cccc(Oc3ccccc3)c2)cc1", "note": "[GW9508]", "values": [{"measurement": "Ki", "setting": "[1]", "value": 219, "unit": "nM"}, {"measurement": "Emax", "setting": "[2]", "value": 86, "unit": "%"}]}
{"smiles": "Cc1cc(Oc2ncc(C(F)(F)F)cc2Cl)ccc1CC1SC(=O)NC1=O", "note": "(stereo not drawn)", "values": [{"measurement": "Ki", "setting": "[1]", "value": 69.2, "unit": "nM"}, {"measurement": "EC50", "setting": "[3]", "value": 55, "unit": "nM"}, {"measurement": "Emax", "setting": "[2]", "value": 95, "unit": "%"}]}
{"smiles": "O=C(O)CCc1ccc(C#Cc2cccc(OCCOCCNc3ccc([N+](=O)[O-])c4nonc34)c2)cc1F", "values": [{"measurement": "EC50", "setting": "[4]", "value": "> 1000", "unit": "nM"}]}
{"smiles": "CCCCCCCCCCCC(=O)O", "note": "[DODECANOATE]", "values": [{"measurement": "pKb", "setting": "[1]", "value": 4.46}, {"measurement": "EC50", "setting": "[3]", "value": 7940, "unit": "nM"}, {"measurement": "Emax", "setting": "[2]", "value": 130, "unit": "%"}, {"measurement": "EC50", "setting": "[5]", "value": 759, "unit": "nM"}, {"measurement": "Emax", "setting": "[6]", "value": 116, "unit": "%"}]}
{"smiles": "Cc1cc(OCCOCCNc2ccc([N+](=O)[O-])c3nonc23)ccc1-c1cccc(COc2ccc(CCC(=O)O)c(F)c2)c1", "values": [{"measurement": "EC50", "setting": "[4]", "value": 187, "unit": "nM"}, {"measurement": "Kd", "setting": "[7]", "value": 7.4, "unit": "nM"}, {"measurement": "Kd", "setting": "[8]", "value": 4, "unit": "nM"}]}
{"smiles": "Cc1ccccc1-c1cccc(CNc2ccc(CCC(=O)O)cc2)c1", "values": [{"measurement": "Emax", "setting": "[2]", "value": 114, "unit": "%"}]}
{"smiles": "Cc1ccccc1C#Cc1ccc(CCC(=O)O)cc1", "values": [{"measurement": "Ki", "setting": "[1]", "value": 631, "unit": "nM"}, {"measurement": "EC50", "setting": "[3]", "value": 67.6, "unit": "nM"}, {"measurement": "Emax", "setting": "[2]", "value": 100, "unit": "%"}]}
{"smiles": "Cc1cc(OCCCS(C)(=O)=O)cc(C)c1-c1cccc(COc2ccc3c(c2)OC[C@H]3CC(=O)O)c1", "values": [{"measurement": "Emax", "setting": "[2]", "value": 89, "unit": "%"}, {"measurement": "Emax", "setting": "[6]", "value": 108, "unit": "%"}]}
{"smiles": "N#CCc1ccccc1C#Cc1ccc(CCC(=O)O)cc1", "values": [{"measurement": "Emax", "setting": "[2]", "value": 95, "unit": "%"}]}
